Reference: the RNAGym collection of RNA variant scans (doi:10.1126/science.aae0568)
This sample holds only a part of the variants without activity.

B1: tRNA (parent)
chain: GUUCCGUUGGCGUAAUGGUAACGCGUCUCCCUCCUAAGGAGAAGACUGCGGGUUCGAGUCCCGUACGGAACG

Variants of: B1
Test: yeast fitness relative to wild type (ratio to wild type); higher = fitter; tRNA-Arg(CCU), competitive growth, 37 C, YPD
In short: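 Genotype frequency changes were the basis for Darwinian fitness relative to wild type. The frequencies came from 100-nucleotide paired-end sequencing of gene amplicons from the start population and each end population of pooled yeast strains with tRNA-Arg(CCU) gene variants at the native locus. Competition ran in YPD at 37°C for 24 hours in six replicates, genotypes needed ≥ 100 starting reads, and estimates < 0.5 were set to 0.5.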

| Variant | yeast fitness |
| --- | --- |
| GUUUCGUUGGCGUAAUGGUAACGCGUCUCCCUCCUAAGGAGAAGACUGCGGGUUCGAGUCCCGUCCGAAACG [C4U A65C G68A] | 1.03 |
| GUUUCGUUGGCGUAAUGGUAACGCGUCUCCCUCCUAAGGGGAAGACUGCGGGUUCGAGUCCUGUACGGAACG [C4U A40G C62U] | 0.667 |
| GUUUCGUUGGCGUAAUGGUAACGCGUCUCCCUCCUGAGGAGAACACUGCGGGUUCGAGUCCCGUACGGAACG [C4U A36G G44C] | 0.765 |
| GUUUCGUUGGCGUAAUGGUAACGCGUCUCCCUCCUAAGGAGCAGGCUGUGGGUUCGAGUCCCGUAAGGAACG [C4U A42C A45G C49U C66A] | ≤ 0.5 |
| GUUUCGUUGGCGUAAUGGUAACGCGUCUCCCUCCUAAGGAGAGGAUUGCGGGUUCGAGUCCCGUACGGAACG [C4U A43G C46U] | 0.994 |
| GUUUCGUUGGCGUAAUGGUAACGCGUCUCCCUCCUAAGGAGAAGACUGCGGGUUCGAGUCCCGUACGGAUCG [C4U A70U] | 1.02 |
| GUUUCGUUGGCGUAAUGGUAACGCGUCUCCCUCCUAAGGAGAAGACUGCGGGUUCGAGUCCCGUACGGACCG [C4U A70C] | 0.989 |
| GUUUCGUUGGCGUAAUGGUAACGCGUCUCCCUCCUGAGGAGAACACUGUGGGUUCGAGUCCCGUACGGAACG [C4U A36G G44C C49U] | 0.631 |
| GUUUAGUUGGCGUAAUGGUAACGCGUCUCCCUCCUUAGCAGAAGACUGCGGGUUCGAGUCCCGUCCGGAACG [C4U C5A A36U G39C A65C] | ≤ 0.5 |
| GUUUCGUUGGCGUAAUGGUAACGCGUCUCCCUCCUAAGGAGCAGACUGCGGGUUCGAGUCCCCUACGGAACG [C4U A42C G63C] | 0.522 |
| GUUUCGUUGGCGUAAUGGUAACGCGUCUCCCUCCUAUGGAGAAGACUGCGGGUUCGAGUCCCGUACGGACCG [C4U A37U A70C] | 0.676 |
| GUUUCGUUGGCGUAAUGGUAACGCGUCUCCCUCCUGAGGAGAAGACUGCGGGUUCGAGUCCCGUACGGCACG [C4U A36G A69C] | 0.8 |
| GUUUCGUUGGCGUAAUGGUAACGCGUCUCCCUCCUCAGGAGAAGACUGUGGGUUCGAAUCCCGUACGGAACG [C4U A36C C49U G58A] | 0.612 |
| GUUUCGUUGGCGUAAUGGUAACGCGUCUCCCUCCUAAGGCGAAGACUGCGGGUUCGAGUCCCGUACGGAGCG [C4U A40C A70G] | ≤ 0.5 |
| GUUUCGUUGGCGUAAUGGUAACGCGUCUCCCUCCUAAGGAGAAGGCUGCGGGUUCGCGUCCCGUACGGAACG [C4U A45G A57C] | 0.585 |
| GUUUCGUUGGCGUAAUGGUAACGCGUCUCCCUCCUAAGGAGAAGACUGCGGGUUCGAGUCCCGUCCGGAGCG [C4U A65C A70G] | 0.75 |
| GUUUCGUUGGCGUAAUGGUAACGCGUCUCCCUCCUAAGGUGAAGACUGCGGGUUCGAGUCCCGUACGGAACG [C4U A40U] | 0.898 |
| GUUUCGUUGGCGUAAUGGUAACGCGUCUCCCUCCUAAGGCGAAGACUGCGGGUUCGAGUCCCGUACGGAACG [C4U A40C] | 0.835 |
| GUUUCGUUGGCGUAAUGGUAACGCGUCUCCCUCCUUAGGCGAAGACUGCGGGUUCGAGUCCCGUACGAAACG [C4U A36U A40C G68A] | ≤ 0.5 |

| Variant | yeast fitness |
| --- | --- |
| GUUUCGUUGGCGUAAUGGUAACGCGUCUCCCUCCUAAGGAGAAGGCUGCGGGUUCGAGUCGCGUCCGGAUCG [C4U A45G C61G A65C A70U] | ≤ 0.5 |
| GUUUCGUUGGCGUAAUGGUAACGCGUCUCCCUCCUAAGGAGAUGACUGCGGGUUGGAGUCCCGUACAGAACG [C4U A43U C55G G67A] | 0.804 |
| GUUUCGUUGGCGUAAUGGUAACGCGUCUCCCUCCUCAGGAGAAGACUGCGGGUCCGAGUCCCGUACGGAACG [C4U A36C U54C] | ≤ 0.5 |
| GUUUCGUUGGCGUAAUGGUAACGCGUCUCCCUCCUAAGGAGCAGACUGCGCGUUCGAGUCCCGUGCGGAACG [C4U A42C G51C A65G] | 0.508 |
| GUUUCGUUGGCGUAAUGGUAACGCGUCUCCCUCCUAAGGAGAAGACUGCGGGUUCGCAUCCCGUACGGAACG [C4U A57C G58A] | 0.58 |
| GUUUCGUUGGCGUAAUGGUAACGCGUCUCCCUCCUAUGGAGAAGACUGUGGGUUCGAGUCCCGUACGGAACG [C4U A37U C49U] | 0.563 |
| GUUUCGUUGGCGUAAUGGUAACGCGUCUCCCUCCUAGGGAGAAGAUUGCGGGUUCGAGUCCCGUACGGAACG [C4U A37G C46U] | 0.54 |
| GUUUCGUUGGCGUAAUGGUAACGCGUCUCCCUCCUUAGGAGAAGACUGCGGAUUCGAGUCCCGUACGGAACG [C4U A36U G52A] | ≤ 0.5 |
| GUUUCGUUGGCGUAAUGGUAACGCGUCUCCCUCCUAAGGAGAAGUCUGCGGGUUCGAGUCCCGUACGGUACG [C4U A45U A69U] | 0.827 |
| GUUUCGUUGGCGUAAUGGUAACGCGUCUCCCUCCUAAGGAGAAGUCUGCGGGUUCGAGUCCCGUACGGCACG [C4U A45U A69C] | 0.79 |
| GUUUCGUUGGCGUAAUGGUAACGCGUCUCCCUCCUAAGGUGAAGACUGCGGGUUCGAGUCCCGUAUGGAACG [C4U A40U C66U] | 0.762 |
| GUUUCGUUGGCGUAAUGGUAACGCGUCUCCCUCCUAAGGAGGAGACUGCGGGUUCGAGUCCCGUUCGGAACG [C4U A42G A65U] | 0.611 |
| GUUUCGUUGGCGUAAUGGUAACGCGUCUCCCUCCUACGGAGAAGACUCCCGGUUCGAGUCCCGUACGGAACG [C4U A37C G48C G50C] | ≤ 0.5 |
| GUUUCGUUGGCGUAAUGGUAACGCGUCUCCCUCCUAAGGGGAAGACUGCGGGUUCGAGUGCCGUACGGAACG [C4U A40G C60G] | 0.544 |
| GUUUAGUUGGCGUAAUGGUAACGCGUCUCCCUCCUAAGGAGAAGAUUGCGGGUUCGAGUCCCGUACGGAACG [C4U C5A C46U] | 0.655 |
| GUUUAGUUGGCGUAAUGGUAACGCGUCUCCCUUCUAAGGAGAAGACUGCGGGUUCGAGUCCCGUAUGGAACG [C4U C5A C33U C66U] | ≤ 0.5 |
| GUUUCGUUGGCGUAAUGGUAACGCGUCUCCCUCCUAAGGAGAAGACUGCGGGUUCGAGUCCCGUUCGGAACG [C4U A65U] | 1.04 |
| GUUUCGUUGGCGUAAUGGUAACGCGUCUCCCUCCUCAGGAGAAGACUACGGGUUCGAGUCCCGUACGGAACG [C4U A36C G48A] | 0.71 |
